Experimental data: paper PMC7888308 (ACS Pharmacology & Translational Science, 2021)
Residue numbers refer to the chain shown, from its start. ≈ marks a conversion by molar mass, not a printed value.

Columns and labels:
human liver microsomes = assay: human liver microsome metabolism experiment; type: in vitro ADME; conditions: CAB 10 μM, microsomes 0.5 mg/mL, UDPGA, 60 min, 37 °C
In short: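 Pooled liver microsomes (50 mixed-sex donors, 0.5 mg/mL) were preincubated 5 min at 37 °C with test compound (10 μM) in 100 mM potassium phosphate, pH 7.4. A UGT reaction mixture containing 25 mM UDPGA plus alamethicin was added, and reactions ran 60 min at 37 °C. Acetonitrile quench, centrifugation, drying and methanol reconstitution followed. Glucuronide was detected by LC–MS/MS using the m/z 582 → 406 transition.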

human kidney microsomes = assay: human kidney microsome metabolism experiment; type: in vitro ADME; conditions: CAB 10 μM, microsomes 0.5 mg/mL, UGT cofactor, 60 min, 37 °C
wild-type UGT1A1 = molecular target: T1, wild-type UGT1A1 (Homo sapiens, UniProt P22309); assay: glucuronidation by wild-type UGT1A1 expressed in COS-7 cells; type: in vitro ADME; conditions: 20 μM drug, 24 h
T1 sequence (P22309 26-533): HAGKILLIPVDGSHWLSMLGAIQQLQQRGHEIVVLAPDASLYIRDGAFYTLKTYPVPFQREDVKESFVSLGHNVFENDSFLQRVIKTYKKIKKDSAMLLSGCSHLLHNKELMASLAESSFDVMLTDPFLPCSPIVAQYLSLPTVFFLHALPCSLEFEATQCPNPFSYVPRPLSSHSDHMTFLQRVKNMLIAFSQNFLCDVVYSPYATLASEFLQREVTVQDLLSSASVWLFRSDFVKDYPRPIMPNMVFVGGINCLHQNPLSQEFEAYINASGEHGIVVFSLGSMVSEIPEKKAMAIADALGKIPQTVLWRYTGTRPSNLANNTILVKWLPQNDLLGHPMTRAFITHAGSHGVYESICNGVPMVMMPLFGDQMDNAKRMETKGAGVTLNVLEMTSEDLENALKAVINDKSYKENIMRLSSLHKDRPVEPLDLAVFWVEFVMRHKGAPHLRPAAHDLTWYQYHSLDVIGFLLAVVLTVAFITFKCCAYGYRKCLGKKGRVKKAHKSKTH

UGT1A1 P152T = molecular target: T2, UGT1A1 P152T (Homo sapiens, UniProt P22309, P152T); assay: glucuronidation by UGT1A1 P152T expressed in COS-7 cells; type: in vitro ADME; conditions: 20 μM drug, 24 h, compared to wild-type UGT1A1
T2 sequence (P22309 26-533 P152T): T1 sequence (P22309 26-533) with P127T

UGT1A9 wild-type = molecular target: T3, UGT1A9 wild-type (Homo sapiens, UniProt O60656); assay: CAB glucuronidation by UGT1A9 wild-type expressed in COS-7 cells; type: in vitro ADME
T3 sequence (O60656 26-530): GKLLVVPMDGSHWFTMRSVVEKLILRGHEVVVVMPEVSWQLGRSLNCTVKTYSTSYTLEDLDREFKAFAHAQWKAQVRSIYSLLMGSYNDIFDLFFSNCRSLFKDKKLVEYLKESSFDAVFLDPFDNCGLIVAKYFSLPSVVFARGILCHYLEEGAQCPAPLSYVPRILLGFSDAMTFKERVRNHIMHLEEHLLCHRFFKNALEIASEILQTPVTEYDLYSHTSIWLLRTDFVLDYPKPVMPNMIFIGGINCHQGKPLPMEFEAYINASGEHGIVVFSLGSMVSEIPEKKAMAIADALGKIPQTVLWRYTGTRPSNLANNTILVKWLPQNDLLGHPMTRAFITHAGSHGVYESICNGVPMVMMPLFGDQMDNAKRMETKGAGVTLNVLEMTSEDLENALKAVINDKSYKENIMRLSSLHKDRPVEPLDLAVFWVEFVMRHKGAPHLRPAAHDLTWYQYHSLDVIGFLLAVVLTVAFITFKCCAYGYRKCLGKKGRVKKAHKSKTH

UGT1A9 H217Y = molecular target: T4, UGT1A9 H217Y (Homo sapiens, UniProt O60656, H217Y); assay: CAB glucuronidation by UGT1A9 H217Y expressed in COS-7 cells; type: in vitro ADME
T4 sequence (O60656 26-530 H217Y): T3 sequence (O60656 26-530) with H192Y

UGT1A9 R464G = molecular target: T5, UGT1A9 R464G (Homo sapiens, UniProt O60656, R464G); assay: CAB glucuronidation by UGT1A9 R464G expressed in COS-7 cells; type: in vitro ADME
T5 sequence (O60656 26-530 R464G): T3 sequence (O60656 26-530) with R439G

[1] = pH 6.8 phosphate buffer at 20 °C; cited from earlier work
HIV integrase = conditions: in vitro assays; cited from earlier work
UGT1A1 = conditions: reaction phenotyping; cited from earlier work
UGT1A9 = conditions: reaction phenotyping; cited from earlier work
[2] = HPTN 077 participants, South Africa, Brazil, Malawi, United States; cited from earlier work

Structure (SMILES) | additional metabolites in human liver microsomes (human liver microsomes) | metabolite formed in human liver microsomes (human liver microsomes) | metabolite formation in human kidney microsomes (human kidney microsomes) | glucuronidation in cells transfected with wild-type UGT1A1 (wild-type UGT1A1) | glucuronidated metabolite in cells expressing UGT1A1 P152T (UGT1A1 P152T) | formation of CAB-glucuronide by UGT1A9 wild-type (UGT1A9 wild-type; 24 h incubation with CAB) | CAB-glucuronide production by UGT1A9 wild-type (UGT1A9 wild-type; 48 h treatment with CAB) | formation of CAB-glucuronide by UGT1A9 H217Y (UGT1A9 H217Y; 24 h incubation with CAB) | CAB-glucuronide production by UGT1A9 H217Y (UGT1A9 H217Y; 48 h treatment with CAB) | formation of CAB-glucuronide by UGT1A9 R464G (UGT1A9 R464G; 24 h incubation with CAB) | CAB-glucuronide production by UGT1A9 R464G (UGT1A9 R464G; 48 h treatment with CAB) | aqueous solubility [1] | efficacy of inhibition of integrase-catalyzed viral DNA strand transfer (HIV integrase) | fractional contribution of UGT1A1 to CAB metabolism (UGT1A1) | fractional contribution of UGT1A9 to CAB metabolism (UGT1A9) | tolerability [2]
C[C@H]1CO[C@@H]2Cn3cc(C(=O)NCc4ccc(F)cc4F)c(=O)c(O)c3C(=O)N12 [CAB, Cabotegravir] | no additional metabolites of CAB were detected | identified as CAB-glucuronide | observed the formation of CAB-glucuronide | readily glucuronidated | undetectable | not observed | able to detect | not observed | able to detect | not observed | not detectable above the background | 15 µg/mL (≈ 37 µM) | low or subnanomolar | 0.67 | 0.33 | well tolerated
C[C@@H]1CCO[C@H]2Cn3cc(C(=O)NCc4ccc(F)cc4F)c(=O)c(O)c3C(=O)N12 [DTG, dolutegravir] | – | – | – | readily glucuronidated | undetectable | – | – | – | – | – | – | – | – | – | – | –
CCc1c2c(nc3ccc(O)cc13)-c1cc3c(c(=O)n1C2)COC(=O)[C@]3(O)CC [SN-38, 7-ethyl-10-hydroxycamptothecin] | – | – | – | – | marked reduction | – | – | – | – | – | – | – | – | – | – | –
